High-throughput results deposited in PubChem by several laboratories.
MC4R ag barr = activates human MC4R beta-arrestin recruitment. P32245. U2OS MC4R beta-arrestin complementation, luminescence; percent of melanotan II response, DMSO zero. activation, % at 8.9 µM. 360,000 tested, 0.98% active. AID 540308;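 active = activation above a per-plate cutoff, the mean activation of sample wells on that plate plus 3 SD, cut at about 8% in these data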
MC4R antag cAMP = human MC4R antagonism in cAMP assay; MC4R-expressing cells, MTII-stimulated cAMP, LANCE TR-FRET; inhibition, % at 6.5 µM; 360,000 tested, 0.48% active; AID 540295;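 active = inhibition above its plate's cutoff, the mean of tested wells on that plate plus 3 SD, cut at about 29% in these data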;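 also: 0% = Melanotan II alone and 100% = Melanotan II plus saturating MCL0020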
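Material: human MC4R-expressing U2OS cells. Probe or stimulus: Melanotan II challenge. Dosing: 6.5 µM single dose. Times: 30-min compound, 1-h challenge, 1-h detection, room temperature. Technique: TR-FRET with Eu-cAMP and labeled anti-cAMP, 671 nm. Replication: singlicate.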
EBI2 block = EBI2 (human) antagonism. P32249. EBI2 beta-arrestin recruitment, luminescence, 7a,25-OHC stimulated. inhibition, % at 5 µM. 360,000 tested, 0.81% active. AID 651636; in the data active = inhibition above about 38%;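 also: enzyme fragment complementation signal reports receptor beta-arrestin coupling in cells; 0% = agonist plus DMSO wells and 100% = wells without agonist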
Target sequence (P32249 whole entry, looked up, the tested form may be a part): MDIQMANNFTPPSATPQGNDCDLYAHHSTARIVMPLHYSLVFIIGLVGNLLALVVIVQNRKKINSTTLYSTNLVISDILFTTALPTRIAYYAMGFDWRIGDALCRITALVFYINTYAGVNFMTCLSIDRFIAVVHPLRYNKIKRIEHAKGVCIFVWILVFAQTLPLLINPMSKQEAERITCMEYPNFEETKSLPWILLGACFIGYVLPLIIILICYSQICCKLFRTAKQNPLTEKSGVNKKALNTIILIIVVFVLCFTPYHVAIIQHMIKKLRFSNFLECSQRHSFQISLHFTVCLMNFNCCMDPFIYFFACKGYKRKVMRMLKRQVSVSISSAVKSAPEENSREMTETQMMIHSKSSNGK
Exocytosis inh = lytic granule exocytosis inhibition; TALL-104 LAMP-1 surface exposure, flow cytometry; cells stimulated with thapsigargin and PMA; inhibition, % at 10 µM; AID 651702; 360,000 tested, 0.66% active;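 active = inhibition above about 55%, limit read from the data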
Myeloid diff MLP = myeloid differentiation induction; 360,000 tested, 1% active; AID 624256; ER-HoxA9 myeloid progenitors, lysozyme-GFP differentiation, flow cytometry; calls only at 10 µM;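 active = normalized GFP-positive differentiation at or above the plate's own cutoff, the solvent-only control mean plus 3 SD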;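 also: cells exposed to compound for four days before flow analysis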
MC4R barr conf = human MC4R beta-arrestin agonism confirmation; shares compounds with MC4R ag barr; U2OS MC4R beta-arrestin recruitment, luminescence; scaled DMSO 0%, Melanotan II 100%; activation, % at 8.9 µM; 2,400 tested, 31% active;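 active = mean activation across replicates above the hit cutoff set in the earlier primary screen, cut at about 8% in these data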
MOR-DOR barr ag = OPRM1-OPRD1 heterodimer agonism counter-screen. shares compounds with MC4R ag barr. U2OS PathHunter beta-arrestin, beta-gal luminescence; percent of deltorphin B response, DMSO zero. activation, % at 9.2 µM. 2,400 tested, 5.8% active;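 active = mean activation across replicates exceeds the hit threshold derived in the earlier primary screen, cut at about 18% in these data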;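 also: 100% = deltorphin B at 0.9 µM final and 0% = DMSO alone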
The depositor's hits bear a star; i = inactive; ? = inconclusive; . = no result given; + = active, no number. In the library only some 3.7% were active in any assay of this set; here they are far more common.

SMILES	MC4R ag barr	MC4R antag cAMP	EBI2 block	Exocytosis inh	Myeloid diff MLP	MC4R barr conf	MOR-DOR barr ag
CCc1nc2c(OCc3cccc(OC)c3)cccn2c1N(C)C(=O)c1ccc(OC)cc1	-0.8	-2.5	-1.5	-3.5	i	.	.
CCc1ccc(C2CC(c3ccccc3Cl)Nc3nc(N)nn32)cc1 (centres undefined)	18.7*	6.8	-6.5	-2.3	i	13.7*	4.0
COc1ccc(C(=O)OCC(=O)NC(=O)Nc2ccccc2F)c(OC)c1	24.6*	-7.7	-3.1	1.9	i	2.3	14.7
NC(CCc1ccccc1)c1csc(Nc2nncc3ccccc23)n1 (centres undefined)	15.6*	3.9	-10.1	45.8	i	12.5*	8.8
Cc1ccc(OCc2nc(-c3cccnc3)no2)cc1C	-1.1	4.6	7.5	-1.5	i	.	.
O=C(Nc1ccccc1OC(=O)c1ccc(Cl)cc1)c1ccc(Cl)cc1	35.5*	10.5	-0.8	-8.1	i	8.1	2.6
CCC(=O)NC(c1ccc(C)cc1)c1cc([N+](=O)[O-])c2cccnc2c1O (centres undefined)	-3.0	0.3	-1.3	-1.9	i	.	.
Cc1ccc(S(=O)(=O)N2C(c3ccccc3)CC(=O)C3CN(S(=O)(=O)c4ccc(Cl)cc4)C(c4ccccc4)CC32)cc1 (centres undefined)	.	.	5.4	-4.7	i	.	.
COc1ccc(CNC(=O)Nc2nc(C(N)Cc3ccc(C(F)(F)F)cc3)cs2)cc1 (centres undefined)	15.9*	-6.5	-0.3	19.9	i	17.4*	12.1
CC(NCc1ccc(OCc2ccc(Cl)cc2)cc1)C(O)c1ccccc1 (centres undefined)	15.8*	9.4	-12.0	67.2*	i	25.7*	11.9
O=C(c1ccco1)N1CCN(C2CN(Cc3ccc([N+](=O)[O-])cc3)S(=O)(=O)C2)CC1 (centres undefined)	-0.5	-0.5	2.9	-7.6	i	.	.
CN1C(=O)/C(=C/c2ccc(OCc3ccc(F)cc3)cc2)NC1=S	20.3*	-3.7	8.0	10.7	i	7.0	12.7
Cc1ccnc(NS(=O)(=O)c2ccc(NS(=O)(=O)c3cc(Cl)ccc3Cl)cc2)n1	-1.3	0.1	-0.2	-4.0	i	.	.
COc1ccc(S(=O)(=O)NCc2cccnc2)cc1C(=O)Nc1ccccc1	0.7	-0.8	2.8	-5.1	i	.	.
C=CCOc1ccc(/C=N/N2C(=O)C(CC(=O)Nc3ccc(F)cc3F)SC2=NC)cc1 (centres undefined)	10.9*	6.2	15.4	8.3	i	0.3	4.4
COc1ccc(Nc2ncnc3sccc23)cc1	1.5	-8.6	14.2	-12.3	i	.	.
CCN(C(=O)c1ccco1)c1nc(-c2ccc(OC)cc2)cs1	0.0	-1.9	32.8	3.4	i	.	.
O=C(NC1CCSc2ccccc21)c1ccc(C(F)(F)F)cc1 (centres undefined)	9.7*	6.0	0.1	8.2	.	1.0	4.9
Cc1ccc(C2CC(=O)NC(SCCC(C)C)=C2C#N)cc1 (centres undefined)	9.6*	4.5	-0.1	-6.7	i	1.7	3.8
COc1ccc(OC)c(S(=O)(=O)n2nnc3ccccc32)c1	-0.8	-6.3	-26.3	-5.7	i	.	.
COc1ccc(C(=O)Nc2ccc(N3CCCCC3)cc2)cc1Br	12.8*	-2.4	-0.7	-3.4	i	2.3	8.4
c1ccc(-c2cc(-c3nn4c(-c5ccco5)nnc4s3)c3ccccc3n2)cc1	9.7*	9.7	-4.2	2.1	?	5.7	3.3
C[C@@H]1COc2cc(N3CCC[C@H]3CO)ccc2S(=O)(=O)N1	.	.	-0.1	-3.1	i	.	.
CCN(CC(=O)Nc1ccc(OC(F)F)cc1)C1CCCCC1	-0.7	2.1	4.0	2.4	i	.	.
O=C(NC(=S)Nc1ccc2c(c1)OCO2)c1ccc(Cl)cc1	11.2*	-6.4	8.2	-1.4	i	0.7	2.5
SMILES	MC4R ag barr	MC4R antag cAMP	EBI2 block	Exocytosis inh	Myeloid diff MLP	MC4R barr conf	MOR-DOR barr ag
CN(C)c1ccc(/C=N\Nc2nc(-c3ccccc3)cc(=O)[nH]2)cc1	27.4*	-0.7	27.2	-2.5	i	4.5	5.1
CC(C)c1ccc(C(=O)OCC(=O)c2c(N)n(C)c(=O)n(C)c2=O)cc1	0.4	10.5	-13.6	-17.2	i	.	.
O=C1C2=C(NC(=S)NC2c2ccc(Cl)cc2)NC(c2ccc(Cl)cc2)N1c1ccc(Cl)cc1 (centres undefined)	18.8*	8.8	-6.5	16.9	+	29.2*	9.2
CCc1cc(-c2[nH]ncc2-c2ccc3c(c2)OCO3)c(O)cc1O	19.4*	-1.9	7.7	11.6	i	5.6	7.3
CCCc1c(C(=O)NNc2cc(C(F)(F)F)ccc2Cl)cnn1-c1ccccc1	27.0*	2.7	-27.1	21.3	i	5.8	6.5
C/C(=C\C=C(C#N)C#N)c1cc(C#N)c(N)o1	14.1*	-15.1	6.4	-2.6	i	57.0*	20.2*
Nc1nc(CCl)nc(Nc2cccc3ccccc23)n1	25.8*	6.9	-14.3	16.5	i	18.7*	43.0*
COc1ccc(C)cc1NC(=O)CSc1nc(=O)n(CCCN2CCOCC2)c2c1CCCC2	-2.6	8.0	-1.4	-0.4	i	.	.
Cc1cc(C=C2C(=O)c3ccccc3C2=O)c(C)n1-c1ccc(Cl)cc1	-1.8	-1.0	18.6	-3.7	i	.	.
NC(=O)NCCCC(=O)NCC(c1ccccc1Cl)c1c[nH]c2ccccc12 (centres undefined)	-0.9	6.2	0.3	15.9	i	.	.
Cn1c(SCC(=O)c2ccc3c(c2)Cc2ccccc2-3)nnc1-c1ccccc1	10.8*	0.4	0.1	-2.1	i	9.4*	7.2
CC1=C(C(=O)Nc2ccc(C)cc2C)C(c2ccc(C)o2)NC(=S)N1 (centres undefined)	1.0	10.9	-0.5	2.9	i	.	.
Cc1cc(N/N=C\c2ccccc2)nc(-c2ccccc2O)n1	20.3*	-1.9	15.9	-0.4	i	2.1	6.1
CCN(CC)CCCNC(=O)c1cc2nc3c(c(C(F)(F)F)n2n1)CCc1ccccc1-3	-2.4	7.4	1.0	6.5	i	.	.
Cc1cccc(C)c1OCC(=O)OC/C(O)=C(\C#N)c1nc2ccccc2[nH]1	20.8*	2.9	-12.6	-0.6	i	5.1	8.5
O=C(Nc1ccc2nn(-c3ccccc3)nc2c1)c1cccs1	10.5*	10.6	8.4	8.2	i	1.1	2.7
Cc1ccccc1OCCn1cc(/C=C(\C#N)C(=O)NCc2ccco2)c2ccccc21	25.6*	4.2	26.1	2.4	i	12.0*	6.0
Cc1ccc(C)c(SCC(=O)OC/C(O)=C(\C#N)c2nc3ccccc3[nH]2)c1	16.5*	-9.9	-4.5	1.7	i	-1.3	11.7
